According to ChEMBL document CHEMBL2429727, “Syntheses, biological evaluation and SAR of ingenol mebutate analogues for treatment of actinic keratosis and non-melanoma skin cancer” (Bioorg Med Chem Lett, 2013):

Assays:
Keratinocyte [1] = experiment: Induction of IL-8 release in human primary epidermal keratinocytes after 6 hrs by HTRF assay relative to ingenol mebutate; format: functional
Keratinocyte [2] = experiment: Induction of IL-8 release in human primary epidermal keratinocytes after 6 hrs by HTRF assay; format: functional, cell-based
[3] = Induction of oxidative burst in polymorphonuclear leukocytes (unknown origin) isolated from buffy coat after 40 mins by fluorescence assay; format: functional, cell-based
Summary of the method: (§1)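 PMN isolated and purified from fresh buffy coats, then incubated 40 min at ambient temperature with titrated compound (top concentration 10 µM) premixed with hydroethidine. Respiratory burst read as fluorescence in relative light units, emission 579 nm, excitation 485 nm. EC50 and Emax are expressed relative to the maximum effect of the ingenol mebutate reference.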

[4] = Chemical stability of the compound in aqueous buffer assessed as drug recovery after 16 hrs at pH 7.4 by HPLC analysis; format: physicochemical; settings: read-out: Drug recovery
Summary of the method: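 DMSO stock diluted with pre-heated (37 °C) aqueous buffer pH 7.4 to at most 30% v/v organic content, then shaken. Held in the HPLC autosampler at 37 °C, first injected within 5 min, then injected repeatedly over 16 h. Recovery taken from the fall in compound peak area, UV detection normally at 270 nm.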

Keratinocyte [5] = experiment: Induction of TNFalpha release in human primary epidermal keratinocytes after 6 hrs relative to ingenol mebutate; format: functional
Summary of the method: (§2)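 Human adult log-phase primary epidermal keratinocytes subcultured at 10,000 cells/well. Incubated with titrated compound for 6 h at 37 °C in humidified 95% air/5% CO2. Secreted cytokines quantified on 4-spot cytokine plates. EC50 is the concentration giving 50% of the maximum effect of the ingenol mebutate reference. Emax is maximal response relative to that reference.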

Keratinocyte [6] = experiment: Induction of TNFalpha release in human primary epidermal keratinocytes after 6 hrs; format: functional, cell-based; summary of the method: as §2
[7] = Induction of oxidative burst in polymorphonuclear leukocytes (unknown origin) isolated from buffy coat at 10 uM after 40 mins by fluorescence assay relative to ingenol mebutate; format: functional; summary of the method: as §1
[8] = Induction of necrosis in human HeLa cells after 30 mins by resazurin assay; format: cell-based; settings: read-out: LC50
Summary of the method: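 HeLa cells exposed to increasing ester concentrations up to 400 µM for 30 min at 37 °C. Remaining metabolic activity then read with a resazurin-based dye. LC50 is the concentration causing 50% loss of metabolic activity.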

| Structure (SMILES) | Emax (Keratinocyte [1]) [%] | EC50 (Keratinocyte [2]) [nM] | EC50 [3] [nM] | remaining at 16 h [4] [%] | Emax (Keratinocyte [5]) [%] | EC50 (Keratinocyte [6]) [nM] | Emax at 10 µM [7] [%] | CC50 at 0.5 h [8] [nM] |
| --- | --- | --- | --- | --- | --- | --- | --- | --- |
| CC1=C[C@]23C(=O)[C@@H](C=C(CO)[C@@H](O)[C@]2(O)[C@H]1OC(=O)C1CCC1)[C@H]1[C@@H](C[C@H]3C)C1(C)C | 55 | 882 | 10 | 10 | 60 | 450 | 111 |  |
| CC1=C[C@]23C(=O)[C@@H](C=C(CO)[C@@H](O)[C@]2(O)[C@H]1OC(=O)C1=CCCCC1)[C@H]1[C@@H](C[C@H]3C)C1(C)C | 45 | 10000 | 6.7 | 60 | 42 | 10000 | 99 |  |
| CC1=C[C@]23C(=O)[C@@H](C=C(CO)[C@@H](O)[C@]2(O)[C@H]1OCC(=O)OC(C)(C)C)[C@H]1[C@@H](C[C@H]3C)C1(C)C |  | 10000 | 3300 | 95 |  | 10000 | 111 | 311000 |
| CC1=C[C@]23C(=O)[C@@H](C=C(CO)[C@@H](O)[C@]2(O)[C@H]1OC(=O)/C(C)=C\c1ccc(C)cc1)[C@H]1[C@@H](C[C@H]3C)C1(C)C | 87 | 2.1 | 5.9 | 45 | 101 | 3.1 | 126 | 109000 |
| C=C(CC)C(=O)O[C@H]1C(C)=C[C@]23C(=O)[C@@H](C=C(CO)[C@@H](O)[C@]12O)[C@H]1[C@@H](C[C@H]3C)C1(C)C | 100 | 21 | 5.2 | 30 | 101 | 29 | 102 | 129000 |
| C/C=C/C(=O)O[C@H]1C(C)=C[C@]23C(=O)[C@@H](C=C(CO)[C@@H](O)[C@]12O)[C@H]1[C@@H](C[C@H]3C)C1(C)C | 93 | 821 | 9.1 | 0 | 91 | 802 | 110 |  |
| CC1=C[C@]23C(=O)[C@@H](C=C(CO)[C@@H](O)[C@]2(O)[C@H]1OC(=O)c1ccccc1)[C@H]1[C@@H](C[C@H]3C)C1(C)C | 54 | 182 | 6 | 30 | 60 | 88 | 110 |  |
| C/C=C(/C)C(=O)O[C@H]1C(C)=C[C@]23C(=O)[C@@H](C=C(COC)[C@@H](O)[C@]12O)[C@H]1[C@@H](C[C@H]3C)C1(C)C |  | 10000 | 10000 | 77 |  | 10000 |  | 400000 |
| CO/N=C(/C(=O)O[C@H]1C(C)=C[C@]23C(=O)[C@@H](C=C(CO)[C@@H](O)[C@]12O)[C@H]1[C@@H](C[C@H]3C)C1(C)C)c1ccccc1 | 45 | 10000 | 28 | 55 | 47 | 10000 | 117 |  |
| CC(C)=CC(=O)O[C@H]1C(C)=C[C@]23C(=O)[C@@H](C=C(CO)[C@@H](O)[C@]12O)[C@H]1[C@@H](C[C@H]3C)C1(C)C | 74 | 86 | 4.3 | 55 | 82 | 66 | 109 | 283000 |
| CC1=C[C@]23C(=O)[C@@H](C=C(CO)[C@@H](O)[C@]2(O)[C@H]1OC(=O)C1CCCCC1)[C@H]1[C@@H](C[C@H]3C)C1(C)C | 43 | 10000 | 6 | 35 | 47 | 10000 | 104 | 112000 |
| CC#CC(=O)O[C@H]1C(C)=C[C@]23C(=O)[C@@H](C=C(CO)[C@@H](O)[C@]12O)[C@H]1[C@@H](C[C@H]3C)C1(C)C |  | 10000 | 17 | 5 |  | 10000 | 112 |  |
| CC1=C[C@]23C(=O)[C@@H](C=C(CO)[C@@H](O)[C@]2(O)[C@H]1OC(=O)C1CCCC1)[C@H]1[C@@H](C[C@H]3C)C1(C)C | 54 | 69 | 6.5 | 30 | 58 | 65 | 107 |  |
| CC1=C[C@]23C(=O)[C@@H](C=C(CO)[C@@H](O)[C@]2(O)[C@H]1OC(=O)C1CC1)[C@H]1[C@@H](C[C@H]3C)C1(C)C | 83 | 256 | 26 | 30 | 81 | 243 | 112 |  |
| C/C=C(/C)C(=O)O[C@H]1C(C)=C[C@]23C(=O)[C@@H](C=C(CO)[C@@H](OC)[C@]12O)[C@H]1[C@@H](C[C@H]3C)C1(C)C |  | 738 | 281 | > 95 | 131 | 748 | 119 |  |
| C/C=C(/C)C(=O)O[C@H]1C(C)=C[C@@]23C(=O)[C@H]([C@H]4[C@@H](C[C@H]2C)C4(C)C)[C@H]2O[C@@]2(CO)[C@@H](O)[C@]13O | 119 | 320 | 50 |  | 156 | 367 | 114 |  |
| CC1=C[C@]23C(=O)[C@@H](C=C(CO)[C@@H](O)[C@]2(O)[C@H]1O)[C@H]1[C@@H](C[C@H]3C)C1(C)C [INGENOL] |  | 10000 | 10000 | > 95 |  | 10000 |  | > 400000 |
| CC1=C[C@]23C(=O)[C@@H](C=C(CO)[C@@H](O)[C@]2(O)[C@H]1OC(=O)C(C)C)[C@H]1[C@@H](C[C@H]3C)C1(C)C | 63 | 120 | 19 | 30 | 72 | 112 | 104 |  |
| CCCC(=O)O[C@H]1C(C)=C[C@]23C(=O)[C@@H](C=C(CO)[C@@H](O)[C@]12O)[C@H]1[C@@H](C[C@H]3C)C1(C)C | 115 | 313 | 25 | 18 | 87 | 318 | 88 |  |
| CC1=C[C@]23C(=O)[C@@H](C=C(CO)[C@@H](O)[C@@]24OC(=O)O[C@@H]14)[C@H]1[C@@H](C[C@H]3C)C1(C)C | 109 | 171 | 181 |  | 112 | 253 | 124 | 400000 |
| CC1=C[C@]23C(=O)[C@@H](C=C(CO)[C@@H](O)[C@@]24OC(=O)CO[C@@H]14)[C@H]1[C@@H](C[C@H]3C)C1(C)C |  | 10000 | 10000 | 25 |  | 10000 |  |  |
